The source of these data is ChEMBL document CHEMBL3860087, “New Broad-Spectrum Antibacterial Amphiphilic Aminoglycosides Active against Resistant Bacteria: From Neamine Derivatives to Smaller Neosamine Analogues” (J Med Chem, 2016).

In brackets after ≈: the same amount, converted by molar mass.

The subject of data set [1] is Staphylococcus aureus. Briefly: Antibacterial activity against Staphylococcus aureus ATCC 25923 by microdilution method. The data set is classed as functional. An outline of the steps: (§1)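 Broth microdilution per CLSI in cation-adjusted Mueller–Hinton broth. Strains were grown overnight at 37 °C on trypticase soy agar, and a fresh culture was used. Starting inoculum was 10^6 cells.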

In data set [2] the test system is Staphylococcus aureus. Description: Antibacterial activity against NorA expressing Staphylococcus aureus 1 by microdilution method.
The subject of data set [3] is Staphylococcus aureus. Description: Antibacterial activity against healthcare-acquired methicillin-resistant Staphylococcus aureus ATCC 33592 by microdilution method. The data set is classed as functional. An outline of the steps: as §1
A general note: In broth dilution the organism is exposed to a series of concentrations in liquid medium.

The test system of data set [4] is Pseudomonas aeruginosa. Description: Antibacterial activity against Pseudomonas aeruginosa ATCC 27853 by microdilution method. It is filed as functional. In a few lines: (§2)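 Strains grown overnight at 37 °C on trypticase soy agar; MIC by broth microdilution from fresh culture in cation-adjusted Mueller–Hinton broth, starting inoculum 10^6 cells, following CLSI recommendations.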

Data set [5] concerns Pseudomonas aeruginosa. Description: Antibacterial activity against AAC6'-2A expressing Pseudomonas aeruginosa F03 by microdilution method. It is filed as functional. An outline of the steps:
as §2

The subject of data set [6] is Pseudomonas aeruginosa. Briefly: Antibacterial activity against MexXY expressing Pseudomonas aeruginosa PA22 by microdilution method. The data set is classed as functional. In a few lines: as §2
The test system of data set [7] is Pseudomonas aeruginosa. Description: Antibacterial activity against triABC deficient Pseudomonas aeruginosa PA406 by microdilution method. It is filed as functional. In a few lines: as §2
For data set [8], the system named is Acinetobacter lwoffii. Briefly: Antibacterial activity against Acinetobacter lwoffii ATCC 17925 by microdilution method. The data set is classed as functional. An outline of the steps: as §2
The test system of data set [9] is Acinetobacter lwoffii. Briefly: Antibacterial activity against APH3'-VIA expressing Acinetobacter lwoffii AI.88-483 by microdilution method. It is filed as functional. An outline of the steps: as §2
For data set [10], the system named is Escherichia coli. Briefly: Antibacterial activity against AAC6'-IB expressing Escherichia coli PAZ505H8101 by microdilution method. It is filed as functional. In a few lines:
as §2

Data set [11] deals with Escherichia coli. Description: Antibacterial activity against ANT2''-IA expressing Escherichia coli L8058.1 by microdilution method. It is filed as functional. In a few lines:
as §2

The test system of a further data set is Klebsiella pneumoniae. Briefly: Antibacterial activity against Klebsiella pneumoniae ATCC 700603 by microdilution method. It is filed as functional. An outline of the steps:
as §2

Data set [12] is described as follows: (§3) Cytotoxicity against mouse J774 cells assessed as cell viability at 10 uM after 24 hrs by MTT assay relative to control. The note with it: J774 cells, read-out: Activity. The data set is classed as toxicity, cell-based. In a few lines:
(§4)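 Murine J774 macrophages exposed 24 h to 10 or 30 μM compound, then 1 h with 0.2 mg/mL MTT; reaction stopped with DMSO, OD read at 570 nm as metabolic-activity viability. Number of independent experiments given per value.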

Data set [13] in a line: (§5) Cytotoxicity against mouse J774 cells assessed as cell viability at 30 uM after 24 hrs by MTT assay relative to control. The data set is classed as toxicity, cell-based. The following applies: J774 cells, read-out: Activity. An outline of the steps: as §4
Data set [14] deals with Escherichia coli. Briefly: microbe, parasite or virus in culture. The following applies: ATCC 25922.
The subject of data set [15] is Pseudomonas aeruginosa. Description: Ratio of MIC for Pseudomonas aeruginosa ATCC 27853 after 4 serial passages to MIC for Pseudomonas aeruginosa ATCC 27853 prior to serial passages. It is filed as functional.
Data set [16] has as its system Pseudomonas aeruginosa. Description: Induction of inner membrane permeabilization of Pseudomonas aeruginosa ATCC 27853 at 5 uM after 15 mins by propidium iodide staining-based fluorescence assay relative to control. The data set is classed as functional. An outline of the steps: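 P. aeruginosa ATCC 27853 from TSA colony, overnight in MHB-CA at 37 °C with shaking, diluted 100-fold and grown 4 h to mid-log (OD620 ~0.4–0.5). Suspension (OD600 0.05) with PI (3 mM stock diluted 10^3-fold) plus compound in HEPES (1–10 μM final). Fluorescence ex 540/em 610 nm at 25 °C after 15 min; normalized to CTAB 150 μM (100%) and imipenem (0%).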

Data set [17] is filed under the species Mus musculus. The data set is described as §3. The data set is classed as toxicity, cell-based. The following applies: j774, 24 h, 10 µM. An outline of the steps:
as §4

For data set [18], the species on record is Mus musculus. Described as §5. It is filed as toxicity, cell-based. The following applies: j774, 24 h, 30 µM. In a few lines:
as §4

With `NC[C@@H]1O[C@H](O[C@H]2[C@@H](O)[C@H](O[C@@H]3[C@@H](O)[C@H](N)C[C@H](N)[C@H]3O[C@H]3O[C@H](CN)[C@@H](O)[C@H](O)[C@H]3N)O[C@@H]2CO)[C@H](N)[C@@H](O)[C@@H]1O` [FRAMYCETIN], the MIC against Staphylococcus aureus [1] is 1 to 2 µg/mL (≈ 1.63 to 3.25 µM); in the data set on Staphylococcus aureus [2], 0.5 µg/mL (≈ 0.813 µM); against Staphylococcus aureus [3] it was greater than 128 µg/mL; against Pseudomonas aeruginosa [4], 64 µg/mL (≈ 104 µM); against Pseudomonas aeruginosa [5], 128 µg/mL (≈ 208 µM); against Pseudomonas aeruginosa [6] it was 32 to 64 µg/mL (≈ 52.1 to 104 µM). Also, the MIC in the data set with Pseudomonas aeruginosa [7] was 2 µg/mL (≈ 3.25 µM); against Acinetobacter lwoffii [8], less than 0.25 µg/mL; against Acinetobacter lwoffii [9], 64 to 128 µg/mL (≈ 104 to 208 µM); in the data set on Escherichia coli [10] it was 4 µg/mL (≈ 6.51 µM); in the data set on Escherichia coli [11], 1 µg/mL (≈ 1.63 µM); against Klebsiella pneumoniae, 4 to 8 µg/mL (≈ 6.51 to 13 µM). Moreover, the MIC in the data set with Escherichia coli [14] is 2 µg/mL (≈ 3.25 µM). For the same molecule, the viability at 24 h, 10 µM in data set [12] is 87.3%. Further, in data set [13], the viability at 24 h, 30 µM is 69.8%.

Turning to `C=CCO[C@H]1O[C@H](CN)[C@@H](OCCCc2ccc3ccccc3c2)[C@H](OCCCc2ccc3ccccc3c2)[C@H]1N`, the MIC is 4 to 8 µg/mL (≈ 7.21 to 14.4 µM) in the data set on Staphylococcus aureus [1]; 4 µg/mL (≈ 7.21 µM) against Staphylococcus aureus [2]; 4 to 8 µg/mL (≈ 7.21 to 14.4 µM) against Staphylococcus aureus [3]; 128 µg/mL (≈ 231 µM) with Pseudomonas aeruginosa [4]; greater than 128 µg/mL in the data set on Pseudomonas aeruginosa [5]; greater than 128 µg/mL in the data set with Pseudomonas aeruginosa [6]. In addition, the MIC against Pseudomonas aeruginosa [7] is 32 µg/mL (≈ 57.7 µM); in the data set with Acinetobacter lwoffii [8], 4 to 8 µg/mL (≈ 7.21 to 14.4 µM); in the data set with Acinetobacter lwoffii [9], 64 µg/mL (≈ 115 µM); with Escherichia coli [10], 64 µg/mL (≈ 115 µM); in the data set with Escherichia coli [11], 64 µg/mL (≈ 115 µM); against Klebsiella pneumoniae it was 128 µg/mL (≈ 231 µM). Further, the MIC in the data set with Escherichia coli [14] lay within 32 to 64 µg/mL (≈ 57.7 to 115 µM). For the same molecule, the viability at 24 h, 10 µM in [12] is 105%. The viability at 24 h, 30 µM in [13] worked out at 7%.

As to `O=C(O)c1cn(C2CC2)c2cc(N3CCNCC3)c(F)cc2c1=O` [CIPROFLOXACIN], the Ratio in the data set with Pseudomonas aeruginosa [15] amounted to 15.

As for `C=CCO[C@H]1O[C@H](CN)[C@@H](O)[C@H](O)[C@H]1N`, the MIC in the data set with Staphylococcus aureus [1], with Staphylococcus aureus [2], against Staphylococcus aureus [3], with Pseudomonas aeruginosa [4], against Pseudomonas aeruginosa [5] and against Pseudomonas aeruginosa [6] was greater than 128 µg/mL each time. For the same molecule, the MIC in the data set with Pseudomonas aeruginosa [7], in the data set on Acinetobacter lwoffii [8], in the data set with Acinetobacter lwoffii [9], in the data set on Escherichia coli [10], with Escherichia coli [11] and with Klebsiella pneumoniae was greater than 128 µg/mL in each case. The molecule also gave an MIC against Escherichia coli [14] greater than 128 µg/mL. Besides, in data set [12], the viability at 24 h, 10 µM was 82.2%. Besides, the viability at 24 h, 30 µM in data set [13] amounted to 82.1%.

In the data set on Pseudomonas aeruginosa [16], `CCCCCCCCCO[C@@H]1[C@@H](N)[C@@H](OCC(O)CNCCCN)O[C@H](CN)[C@H]1OCCCCCCCCC` (mixture of isomers) had an Activity of 25%. Also, the MIC against Staphylococcus aureus [1] came out at 2 µg/mL; in the data set with Staphylococcus aureus [2], 2 µg/mL; against Staphylococcus aureus [3] it was 2 µg/mL; with Pseudomonas aeruginosa [4], 8 µg/mL; against Pseudomonas aeruginosa [5], 8 µg/mL; with Pseudomonas aeruginosa [6], 8 µg/mL. Also, the MIC is 4 µg/mL in the data set with Pseudomonas aeruginosa [7]; 2 µg/mL against Acinetobacter lwoffii [8]; 8 µg/mL with Acinetobacter lwoffii [9]; 4 µg/mL against Escherichia coli [10]; 8 µg/mL against Escherichia coli [11]; 32 µg/mL in the data set with Klebsiella pneumoniae. This molecule displayed an MIC with Escherichia coli [14] of 8 µg/mL. In data set [12], the viability at 24 h, 10 µM came out at 101%. In data set [13], the viability at 24 h, 30 µM is 71.6%.

As for GENTAMICIN, the results for the Activity in the data set filed under Mus musculus [17] and in the data set filed under Mus musculus [18] were 88.2% and 74.2%, respectively.

For the molecule `NC[C@H]1O[C@H](O[C@H]2[C@H](O)[C@@H](OCc3ccc4ccccc4c3)[C@H](N)C[C@@H]2N)[C@H](N)[C@@H](OCc2ccc3ccccc3c2)[C@@H]1O`, the MIC with Staphylococcus aureus [1] was 8 µg/mL (≈ 13.3 µM); in the data set on Staphylococcus aureus [2], 4 to 8 µg/mL (≈ 6.64 to 13.3 µM); with Staphylococcus aureus [3], 8 to 16 µg/mL (≈ 13.3 to 26.5 µM); against Pseudomonas aeruginosa [4], 64 to 128 µg/mL (≈ 106 to 212 µM); against Pseudomonas aeruginosa [5] it was 64 to 128 µg/mL (≈ 106 to 212 µM); against Pseudomonas aeruginosa [6], greater than 128 µg/mL. In addition, the MIC was 2 to 4 µg/mL (≈ 3.32 to 6.64 µM) with Pseudomonas aeruginosa [7]; 4 to 8 µg/mL (≈ 6.64 to 13.3 µM) in the data set with Acinetobacter lwoffii [8]; 128 µg/mL (≈ 212 µM) against Acinetobacter lwoffii [9]; 32 µg/mL (≈ 53.1 µM) against Escherichia coli [10]; 64 to 128 µg/mL (≈ 106 to 212 µM) in the data set on Escherichia coli [11]; 128 µg/mL (≈ 212 µM) in the data set with Klebsiella pneumoniae. Further, the MIC in the data set on Escherichia coli [14] is 32 to 64 µg/mL (≈ 53.1 to 106 µM). For the same molecule, in data set [12], the viability at 24 h, 10 µM was 86%. The viability at 24 h, 30 µM in [13] came out at 75.9%.
